In publication PMC12373759 (Communications Medicine, 2025):
Values joined by “and” are separate entries in the source; they are usually repeats but may differ in a detail not shown here. Identical values can stand only once. Bridge positions count the residues as written; N and C are the ends. Square brackets hold non-standard residues; d marks the D form. Peptide text beside a SMILES is read from it. * marks the point of attachment. DOTA = O=C(O)CN1CCN(CC(=O)O)CCN(CC(=O)*)CCN(CC(=O)O)CC1; Thr(ol) = C[C@@H](O)[C@H](N)CO

What was measured:
corticotropinomas = conditions: PET/CT; cited from earlier work
Sterility test = conditions: no visible growth or turbidity for up to 14 days
[1] = Plasma protein binding, TCA precipitation method; format: in vitro ADME; conditions: 37 °C, 10% TCA
[2] = Shelf-life / stability in normal saline; format: physicochemical
Procedure, shortened: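 Shelf-life: radiotracer kept in normal saline at room temperature and examined for up to 4 h.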

[3] = Ex vivo biodistribution in healthy Wistar rats
Procedure, shortened: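 Nine healthy male Wistar rats (16 weeks, 274 ± 13 g) each received 8 ± 1.1 MBq radiotracer IV via the penile vein. Under ketamine (40 mg/kg) plus xylazine (4 mg/kg) anaesthesia, rats were killed by cervical dislocation at 30, 60 and 120 min (n = 3 per time). Organs were weighed and gamma-counted (NaI(Tl)). %ID/g used injected counts corrected for injection-site and syringe residues. Blood pool was taken as 7% of body weight. Mean ± SD.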

corticotropinoma = conditions: cited from earlier work
Endotoxin test = conditions: V = 2 mL, dilution factor 10; limit <175 EU/V
Procedure, shortened: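 Chromogenic endotoxin assay per USP 85 on the in-house-prepared radiotracer. Results and the acceptance limit are expressed as endotoxin units per injection volume (EU/V).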

[4] = Stability in human serum at 37 °C; format: in vitro ADME
[5] = target: T1, recombinant human V1b receptor (Homo sapiens, UniProt P47901); experiment: In-vitro receptor binding assay
T1 sequence (P47901 1-424): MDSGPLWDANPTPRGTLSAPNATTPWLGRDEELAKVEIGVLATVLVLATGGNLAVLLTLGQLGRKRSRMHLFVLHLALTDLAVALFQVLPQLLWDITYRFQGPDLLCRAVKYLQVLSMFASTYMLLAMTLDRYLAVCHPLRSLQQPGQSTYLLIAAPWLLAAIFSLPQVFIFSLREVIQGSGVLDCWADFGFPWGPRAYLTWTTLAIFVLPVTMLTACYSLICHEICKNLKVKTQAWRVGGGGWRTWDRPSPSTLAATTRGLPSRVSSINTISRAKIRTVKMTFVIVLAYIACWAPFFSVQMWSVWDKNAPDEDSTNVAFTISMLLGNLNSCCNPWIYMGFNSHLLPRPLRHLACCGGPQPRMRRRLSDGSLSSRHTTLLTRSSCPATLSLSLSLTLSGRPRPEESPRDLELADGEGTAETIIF

[6] = cited from earlier work

**Q.** For `OC[C@H]1OC(O)[C@H]([18F])[C@@H](O)[C@@H]1O` (some centres unmarked) [[^18F]FDG], which sensitivity for corticotropinomas (corticotropinomas) is on record?
**A.** 40%

**Q.** For `C[C@@H](O)[C@@H](CO)NC(=O)[C@@H](CCCNC(=N)N)NC(=O)[C@@H]1CCCN1C(=O)[C@@H]1CSSC[C@H](NC(=O)[C@H](Cc2ccccc2)NC(=O)CN2CCN(CC(=O)O)CCN(CC(=O)O)CCN(CC(=O)O)CC2)C(=O)N[C@@H](Cc2ccc(O)cc2)C(=O)N[C@@H](Cc2ccccc2)C(=O)N[C@@H](CCC(N)=O)C(=O)N[C@@H](CC(N)=O)C(=O)N1` [[^68Ga]Ga-DOTA-mDesmo, metal not drawn] ({DOTA}-FCYFQNCP[dR][Thr(ol)]; disulfide 2-7), which sterility (Sterility test) is on record?
**A.** sterile

**Q.** What about the fraction unbound at 1 h [1] of the same molecule?
**A.** 0.344

**Q.** What about the “stability (single radio peak at Rf 0.0)” value ([2]; PBS, 37 °C) of the same molecule?
**A.** up to 4 h

**Q.** And the “shelf-life (single radio peak at Rf 0.0)” value ([2]; normal saline, room temperature)?
**A.** up to 4 h

**Q.** And the “total blood pool, share of the injected activity” value ([3]; 120 min, blood volume assumed 7% of body weight)?
**A.** ~ 3%

**Q.** And the route of excretion ([3]; rat, in vivo)?
**A.** primarily excreted via the renal route

**Q.** And the “clearance from muscles, lungs, adrenals, liver, pancreas, spleen and heart” value ([3]; time following administration)?
**A.** ≤ 120 min

**Q.** And the “uptake in the pituitary of patients with ECS” value (corticotropinoma; 4 patients of ECS)?
**A.** no uptake

**Q.** And the diagnostic accuracy (corticotropinoma; PET/CT, 24 patients of CD)?
**A.** 100%

**Q.** And the “patients of CD in whom the pituitary tumor was localized” value (corticotropinoma; of 24 patients of CD)?
**A.** 24 patients

**Q.** What about the endotoxin value (Endotoxin test) of the same molecule?
**A.** 8.6 ± 1.2 EU/V

**Q.** And the “stability (single radio peak at Rf 0.0)” value [4]?
**A.** up to 4 h

**Q.** What about the “Binding (%) (Mean ± SD)” value ([5]; V1b 15.6 nM, tracer 0.3 µM) of the same molecule?
**A.** 5.1 ± 1.3%

**Q.** And the “Binding (%) (Mean ± SD)” value ([5]; V1b 62.5 nM, tracer 0.3 µM)?
**A.** 25.7 ± 2.4%

**Q.** And the “Binding (%) (Mean ± SD)” value ([5]; V1b 125 nM, tracer 0.3 µM)?
**A.** 30.7 ± 1.9%

**Q.** And the “Binding (%) (Mean ± SD)” value ([5]; V1b 250 nM, tracer 0.3 µM)?
**A.** 44 ± 2.2%

**Q.** What about the “Binding (%) (Mean ± SD)” value ([5]; V1b 250 nM, tracer 0.3 µM + cold DOTA-mDesmo 5 µM) of the same molecule?
**A.** 38.8 ± 1.7%

**Q.** What about the “Binding (%) (Mean ± SD)” value ([5]; V1b 250 nM, tracer 0.3 µM + cold DOTA-mDesmo 20 µM) of the same molecule?
**A.** 22% and 22.1 ± 2.1%

**Q.** With Desmopressin as the molecule, how does the plasma half-life [6] read?
**A.** ~ 55 min
